Only some compounds are listed: those with a hit (about 2.9% of all), similar ones and a draw of the others.
UBC9 SUMO inh – SUMOylation inhibition | AID 2006 | HTRF SUMOylation assay, SAE1/SAE2 + UBC9, in vitro | inhibition, % at 35 µM | 290,000 compounds, 0.36% hits; in the data active = inhibition above about 50%, passing the limit was not always enough
Target sequence (P63279 whole entry, looked up): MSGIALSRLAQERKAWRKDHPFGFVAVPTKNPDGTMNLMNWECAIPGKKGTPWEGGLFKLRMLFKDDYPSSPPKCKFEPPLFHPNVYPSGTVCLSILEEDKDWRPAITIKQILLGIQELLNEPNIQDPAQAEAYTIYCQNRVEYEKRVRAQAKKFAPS
NALP1 yeast inh – inhibitors of NALP1 inflammasome in yeast | S. cerevisiae NALP1/ASC/caspase-1 growth, X-gal OD620, 72 h | inhibition, % at 10 µM | 280,000 compounds, 0.61% hits; in the data active = inhibition mostly above about 24%, no sharp cut-off; inactive = mostly below about 32%
VIM-2 inhibitor – blocks Pseudomonas aeruginosa VIM-2 metallo-beta-lactamase. purified VIM-2, nitrocefin hydrolysis, epi-absorbance fluorescence. 290,000 compounds, 0.89% hits. AID 1527. inhibition, % at 5.6 µM;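 active = inhibition above the mean of all tested compounds plus 3 SD, cutoff set per screening run, cut at about 7.5% in these data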;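 also: red hydrolysis product quenches plate fluorescence so inhibitors raise well fluorescence; 0% = enzyme with DMSO and 100% = DMSO without enzyme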
FID counter – counter-screen for HCV NS3 helicase inhibitors: DNA intercalator displacement; DNA fluorescent intercalator displacement, fluorescence; inhibition, % at 7.9 µM; 290,000 compounds, 0.17% hits; AID 1845; in the data active = inhibition above about 37%;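 also: 0% = vehicle and 100% = reference compound; higher means more ethidium bromide displaced from hairpin DNA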
IMP-1 inhibitor – inhibitors of Pseudomonas aeruginosa IMP-1 metallo-beta-lactamase. purified IMP-1, nitrocefin hydrolysis, epi-absorbance fluorescence. inhibition, % at 5.6 µM. 290,000 compounds, 0.45% hits. AID 1556;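 active = inhibition above the mean plus 3 SD of all compounds in the same screening run, cut at about 4.5% in these data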;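 also: 0% = IMP-1 with DMSO and 100% = DMSO wells lacking enzyme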
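assay system = purified recombinant IMP-1 metallo-beta-lactamase enzyme | schedule = 15 min preincubation plus 25 min reaction at 25 °C | signal = Epi-absorbance fluorescence, 480 nm excitation, 530 nm emission | read-out basis = percent inhibition from optical density relative to buffer-blank wells | controls = IMP-1 with DMSO as 0%, enzyme-free DMSO as 100%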
Mot1-301 SUMO – blocks SUMOylation pathway, rescuing yeast Mot1-301 growth; growth rescue, % at 18.8 µM; S. cerevisiae Mot1-301 growth rescue, ATP luminescence, 38.5C; percent above DMSO median, 100 means doubled; 320,000 compounds, 1% hits; AID 2716;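 active = every valid replicate shows activation above 250% relative to neutral control wells; inactive = the rest, any valid replicate at or below 250%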;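 also: OY570 slx delta 5 strain wells were the positive control but not used for scaling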
An asterisk follows results filed as active.

Results for Cc1cc2occ(CC(=O)OCC(=O)Nc3sc4c(c3C#N)CCC(C)C4)c2cc1C (stereo not drawn) ?
UBC9 SUMO inh: -4; NALP1 yeast inh: 18; VIM-2 inhibitor: -1; FID counter: 1; IMP-1 inhibitor: -1; Mot1-301 SUMO: 16

How did Cc1c(N2C(=O)c3ccccc3C2=O)c(=O)n(-c2ccccc2)n1C do in these assays?
UBC9 SUMO inh: 4; NALP1 yeast inh: -25; VIM-2 inhibitor: -2; FID counter: -2; IMP-1 inhibitor: -2; Mot1-301 SUMO: 12

How did COc1cccc2c1C(=O)c1c(O)c3c(c(O)c1C2=O)C[C@@](O)(C(=O)CO)C[C@@H]3O[C@H]1C[C@H](N)[C@H](O)[C@H](C)O1 do in these assays?
UBC9 SUMO inh: 26; NALP1 yeast inh: 19; VIM-2 inhibitor: 24*; FID counter: 59*; IMP-1 inhibitor: 5.7*; Mot1-301 SUMO: -37

What do the screens show for `CC1(C)NC(=O)N(CC(O)COc2cccc(F)c2)C1=O` (stereo not drawn)?
UBC9 SUMO inh: 8; NALP1 yeast inh: 25; VIM-2 inhibitor: -1; FID counter: -2; IMP-1 inhibitor: -4; Mot1-301 SUMO: 15

What do the screens show for `CC(C)C(C(=O)Nc1ccc(S(=O)(=O)N2CCOCC2)cc1)N1C(=O)c2ccccc2C1=O` (stereo not drawn)?
UBC9 SUMO inh: 1; NALP1 yeast inh: 43*; VIM-2 inhibitor: -2; FID counter: -4; IMP-1 inhibitor: -3; Mot1-301 SUMO: -7

Results for Cc1ccc(CC(=O)NCCCn2ccnc2)cc1 ?
UBC9 SUMO inh: 4; NALP1 yeast inh: -2; VIM-2 inhibitor: 0; FID counter: 4; IMP-1 inhibitor: -2; Mot1-301 SUMO: -24

How did O=C(/C=C/c1ccccc1)C1C(=O)c2ccccc2C1=O do in these assays?
UBC9 SUMO inh: 59*; NALP1 yeast inh: 1; VIM-2 inhibitor: 0; FID counter: -10; IMP-1 inhibitor: -1; Mot1-301 SUMO: 136

How did NC(=S)N/N=C/c1coc2ccc(Cl)cc2c1=O do in these assays?
UBC9 SUMO inh: 8; NALP1 yeast inh: 8; VIM-2 inhibitor: -4; FID counter: -3; IMP-1 inhibitor: -2; Mot1-301 SUMO: 324*

How did COc1cccc(/C=N/NC(=S)Nc2cccc(C(=O)O)c2)c1 do in these assays?
UBC9 SUMO inh: 9; NALP1 yeast inh: 0; VIM-2 inhibitor: 9.1*; FID counter: -13; IMP-1 inhibitor: -2; Mot1-301 SUMO: 10

What do the screens show for `O=C(NCCCN1CCCCC1)c1ccc2c(c1)NC(=O)C(N1CCCCC1)S2` (stereo not drawn)?
UBC9 SUMO inh: -12; NALP1 yeast inh: 18; VIM-2 inhibitor: 0; FID counter: 1; IMP-1 inhibitor: 5.2*; Mot1-301 SUMO: -10

Results for CCN1CCN(Cc2ccc(NC(=O)c3ccc(C)c(NC(=O)c4cccc(-c5cn[nH]c(=O)c5)c4)c3)cc2C(F)(F)F)CC1 ?
UBC9 SUMO inh: 9; NALP1 yeast inh: 30; VIM-2 inhibitor: -2; FID counter: 40*; IMP-1 inhibitor: 9.3*; Mot1-301 SUMO: -23

How did COc1cc(C(=O)Nc2sc(C)c(C)c2C(=O)O)cc(OC)c1OC do in these assays?
UBC9 SUMO inh: 4; NALP1 yeast inh: 12; VIM-2 inhibitor: -2; FID counter: -11; IMP-1 inhibitor: -2; Mot1-301 SUMO: -7

How did O=C(O)c1ccccc1/C=N/NC(=O)c1cc(-c2ccco2)nc2ccccc12 do in these assays?
UBC9 SUMO inh: 78*; NALP1 yeast inh: 4; VIM-2 inhibitor: -3; FID counter: -20; IMP-1 inhibitor: -2; Mot1-301 SUMO: 95

How did COC(=O)c1scc(C)c1N/N=C(\C)c1ccc(F)cc1 do in these assays?
UBC9 SUMO inh: -12; NALP1 yeast inh: 42*; VIM-2 inhibitor: -2; FID counter: -2; IMP-1 inhibitor: -3; Mot1-301 SUMO: 10

Results for Cc1c(Cl)cccc1NS(=O)(=O)c1ccc2c(c1)C1C=CCC1C(c1ccc(C(=O)O)cc1)N2 (stereo not drawn) ?
UBC9 SUMO inh: 97*; NALP1 yeast inh: 0; VIM-2 inhibitor: -1; FID counter: 11; IMP-1 inhibitor: 30*; Mot1-301 SUMO: 6

How did CCCCC(=O)N(Cc1nc2sc(C)c(C)c2c(=O)[nH]1)C1CCCC1 do in these assays?
UBC9 SUMO inh: -10; NALP1 yeast inh: 1; VIM-2 inhibitor: -5; FID counter: -29; IMP-1 inhibitor: -2; Mot1-301 SUMO: active

How did O=C(NN1C(=O)C2C(c3ccccc3)C=CC(c3ccccc3)C2C1=O)c1ccncc1 (stereo not drawn) do in these assays?
UBC9 SUMO inh: 7; NALP1 yeast inh: 4; VIM-2 inhibitor: 0; FID counter: -24; IMP-1 inhibitor: 12*; Mot1-301 SUMO: 68

Results for O=C(CN1CCCC1)N1CCCc2c1c(=O)oc1ccc(OCc3ccccc3)cc21 ?
UBC9 SUMO inh: 26; NALP1 yeast inh: 29*; VIM-2 inhibitor: -2; FID counter: 7; IMP-1 inhibitor: -4; Mot1-301 SUMO: -3

How did O=c1cc(-c2ccccc2)oc2ccc(O)cc12 do in these assays?
UBC9 SUMO inh: 10; NALP1 yeast inh: 0; VIM-2 inhibitor: -1; FID counter: -11; IMP-1 inhibitor: -2; Mot1-301 SUMO: -1

What do the screens show for `CC(Oc1ccc2c(-c3ccccc3)cc(=O)oc2c1)C(=O)NCCN1CCOCC1` (stereo not drawn)?
UBC9 SUMO inh: 14; NALP1 yeast inh: 6; VIM-2 inhibitor: 0; FID counter: -8; IMP-1 inhibitor: -3; Mot1-301 SUMO: 5

How did O=C(Oc1c(Cl)cc(Cl)c2cccnc12)c1cccc([N+](=O)[O-])c1 do in these assays?
UBC9 SUMO inh: -10; NALP1 yeast inh: 16; VIM-2 inhibitor: 0; FID counter: 2; IMP-1 inhibitor: -2; Mot1-301 SUMO: 235

How did CCOC(=O)C(NCCc1ccccc1F)(NC(=O)CC)C(F)(F)F (stereo not drawn) do in these assays?
UBC9 SUMO inh: 9; NALP1 yeast inh: 29; VIM-2 inhibitor: -1; FID counter: -1; IMP-1 inhibitor: -4; Mot1-301 SUMO: 52

What do the screens show for `CS(=O)(=O)Nc1ccc(-c2ccc(/C=C3\SC(N)=NC3=O)o2)cc1`?
UBC9 SUMO inh: 4; NALP1 yeast inh: 35; VIM-2 inhibitor: 8.8*; FID counter: -8; IMP-1 inhibitor: 0; Mot1-301 SUMO: 6
